This is a sample that favours compounds with a hit; in the whole collection about 2.1% have one here.
Hck-Nef inh: inhibitors of Nef-activated human Hck kinase, primary screen, biochemical, Z-Lyte FRET, 384-well, Hck-YEEI | AID 463187, 2010 | inhibition, % at 20 µM | Tyrosine-protein kinase HCK (Homo sapiens), P08631 | hit rate 0.68% among 220,000 | Recombinant Hck-YEEI plus Nef, Z-Lyte FRET kinase assay;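 active = Hck-Nef kinase inhibition above about 50%, limit read from the data; inactive = inhibition below that limit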
Runt-CBFb FRET: inhibitors of RUNX1 Runt–CBFb binding, primary screen, biochemical, FRET, Cerulean-Runt, Venus-CBFb, uHTS. Runt-related transcription factor 1 (Homo sapiens) + Core-binding factor subunit beta …. Cerulean-Runt/Venus-CBFb FRET ratio 530/480, 1 h. inhibition, % at 20 µM. hit rate 0.46% among 220,000;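 active = inhibition over about 50% at 20 µM in the single-dose screen, limit read from the data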
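test system = Cerulean-Runt domain fusion protein, energy donor | probe or stimulus = Venus-CBFb binding partner, 100 nM | incubation = two 1 h room-temperature incubations shielded from light | detection = fluorescence energy transfer, 422 nm excitation, 530/480 nm emission | measure = loss of energy transfer signal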
TbHK1 inh: Trypanosoma brucei hexokinase 1 inhibitors, primary screen, biochemical, G6PDH-coupled NADH absorbance, MLSCN library | recombinant TbHK1, G6PDH-coupled NADH A340 | AID 1430, 2008 | hit rate 0.11% among 220,000 | inhibition, % at 10 µM | hexokinase 1 [Trypanosoma brucei];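 active = inhibition of 50% or more in the single-dose primary screen; inactive = inhibition below 50%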
RanGTP-Imp inh: inhibitors of RanGTP-importin-beta interaction, primary screen, biochemical, FRET, CFP-Ran, YFP-importin-beta, homogeneous | Ran GTPase (GTP-bound) - importin-beta complex | cell-free CFP-Ran/YFP-importin-beta FRET ratio | inhibition, % (no concentration beside the values) | hit rate 1.1% among 300,000;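 active = more than half of the replicate wells show a fall in the fluorescence ratio signal beyond about 16%, limit read from the data, passing the limit was not always enough; inconclusive = exactly half of the replicate wells pass the set limit; inactive = fewer than half of replicates pass the limit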
Runt-SMMHC FRET: inhibitors of RUNX1 Runt–CBFb-SMMHC binding, primary screen, biochemical, FRET, Cerulean-Runt, Venus-CBFb-SMMHC, uHTS; Runt-related transcription factor 1 (Homo sapiens) + Core-binding factor subunit beta …; Cerulean-Runt/Venus-CBFb-SMMHC FRET ratio 530/480, 1 h; inhibition, % at 20 µM; hit rate 0.74% among 220,000;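 active = mean inhibition across duplicate retests at 20 µM reaching about 50%, limit read from the data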;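 note: inhibitors lower the FRET ratio by blocking Runt binding to CBFb-SMMHC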
p97 inhibitor: inhibitors of human p97 ATPase, primary screen, biochemical; AID 1481, 2009; inhibition, % at 8 µM; hit rate 0.42% among 220,000; recombinant p97 ATPase, Kinase-Glo ATP luminescence, 3 h; Transitional endoplasmic reticulum ATPase (Homo sapiens), P55072; in the data active = inhibition above about 15%
Hits are given with their value.

Screening Nc1c(C(=O)NCc2ccccc2)c2nc3ccccc3nc2n1CCCN1CCOCC1 returned Hck-Nef inh inactive, Runt-CBFb FRET 79, TbHK1 inh inactive, RanGTP-Imp inh 101, Runt-SMMHC FRET 76 and p97 inhibitor inactive.
COC(=O)c1cccc(NC(=O)CSc2nnc(C3CC3)n2C)c1 was read as RanGTP-Imp inh inactive.
CN(Cc1ccccc1F)C(=O)c1ccccc1Sc1ccccc1C#N was read as RanGTP-Imp inh inactive.
Screening O=C(CN1CCCCC1)Nc1c2c(nc3ccccc13)N(c1ccccc1)CC2 returned Hck-Nef inh 91, Runt-CBFb FRET inactive, TbHK1 inh inactive, RanGTP-Imp inh inactive, Runt-SMMHC FRET inactive and p97 inhibitor inactive.
`CCC1CCCCN1Cc1nc(Cc2ccccc2Cl)no1` (configuration not stated) gave Hck-Nef inh inactive, Runt-CBFb FRET inactive, TbHK1 inh inactive, RanGTP-Imp inh inactive, Runt-SMMHC FRET inactive and p97 inhibitor inactive.
Screening CCOC(=O)C1CCN(C(=O)Nc2ccc3nc(-c4ccco4)c(-c4ccco4)nc3c2)CC1 returned Hck-Nef inh inactive, Runt-CBFb FRET inactive, TbHK1 inh inactive, RanGTP-Imp inh 75, Runt-SMMHC FRET inactive and p97 inhibitor inactive.
For Cc1c(Cc2ccccc2)c(=O)oc2c(CN(C)C)c(O)c(Cl)cc12 the results were Hck-Nef inh 116.0, Runt-CBFb FRET 126.4, TbHK1 inh inactive, RanGTP-Imp inh 70.7, Runt-SMMHC FRET 89.5 and p97 inhibitor inactive.
`CCn1cnc2cc(NCc3ccc(C)cc3)ccc21` gave Hck-Nef inh inactive, Runt-CBFb FRET inactive, TbHK1 inh inactive, RanGTP-Imp inh inactive, Runt-SMMHC FRET inactive and p97 inhibitor inactive.
For COc1ccc(-n2c(N)c(C(=O)NCC3CCCO3)c3nc4ccccc4nc32)c(OC)c1 (configuration not stated) the results were Hck-Nef inh 75, Runt-CBFb FRET inactive, TbHK1 inh inactive, RanGTP-Imp inh 52, Runt-SMMHC FRET 106 and p97 inhibitor inactive.
`COc1cc(C2C3=C(CC(C)(C)CC3=O)Nc3ccccc3N2C(C)=O)cc(OC)c1OC` (configuration not stated) gave RanGTP-Imp inh inactive.
For Cc1cccn2c(=O)c3cc(C(=O)NC(C)C)c(=N)n(Cc4ccncc4)c3nc12 the results were Hck-Nef inh 130, Runt-CBFb FRET inactive, TbHK1 inh inactive, RanGTP-Imp inh active, Runt-SMMHC FRET 62 and p97 inhibitor inactive.
Screening O=C(N=C1SC2CS(=O)(=O)CC2N1c1ccccc1)C1CCCCC1 (configuration not stated) returned RanGTP-Imp inh inactive.
`Cc1ccc(C)c(N2CCN(S(=O)(=O)c3csc(C(N)=O)c3)CC2)c1` gave RanGTP-Imp inh inactive.
Cc1nc(SCC2(C)CC2(Cl)Cl)n[nH]1 (configuration not stated) was read as Hck-Nef inh inactive, Runt-CBFb FRET inactive, TbHK1 inh inactive, RanGTP-Imp inh inactive, Runt-SMMHC FRET inactive and p97 inhibitor inactive.
`CCOc1ccc2[nH]c3ncccc3c(=O)c2c1` gave RanGTP-Imp inh 34.
For CCOCCCn1c(=N)c(S(=O)(=O)c2ccc(C)cc2)cc2c(=O)n3cc(C)ccc3nc21 the results were RanGTP-Imp inh 158.2.
Cc1cc(NCCCN2CCOCC2)n2c(nc3ccccc32)c1C#N was read as Hck-Nef inh 75, Runt-CBFb FRET inactive, TbHK1 inh inactive, RanGTP-Imp inh 30, Runt-SMMHC FRET inactive and p97 inhibitor inactive.
COc1ccc(CCNC2=C(Cl)C(=O)N(CCc3ccccc3)C2=O)cc1OC was read as Hck-Nef inh inactive, Runt-CBFb FRET inactive, TbHK1 inh inactive, RanGTP-Imp inh inactive, Runt-SMMHC FRET 55 and p97 inhibitor inactive.
